Test results taken from ChEMBL document CHEMBL2046412, “Xanthine oxidase inhibitory activity of constituents of Cinnamomum cassia twigs” (Bioorg Med Chem Lett, 2012).

What was measured:
[1] = molecular target: T1, Xanthine dehydrogenase/oxidase (Homo sapiens, UniProt P47989); assay: Inhibition of xanthine oxidase- mediated uric acid formation at 50 ug/mL after 5 mins by spectrophotometry
[2] = molecular target: T1, Xanthine dehydrogenase/oxidase; assay: Inhibition of xanthine oxidase- mediated uric acid formation after 5 mins by spectrophotometry
In short: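 Inhibition was taken relative to uric acid formed in the uninhibited control, and IC50 was derived from the mean of triplicate measurements.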

T1 sequence (P47989 whole entry): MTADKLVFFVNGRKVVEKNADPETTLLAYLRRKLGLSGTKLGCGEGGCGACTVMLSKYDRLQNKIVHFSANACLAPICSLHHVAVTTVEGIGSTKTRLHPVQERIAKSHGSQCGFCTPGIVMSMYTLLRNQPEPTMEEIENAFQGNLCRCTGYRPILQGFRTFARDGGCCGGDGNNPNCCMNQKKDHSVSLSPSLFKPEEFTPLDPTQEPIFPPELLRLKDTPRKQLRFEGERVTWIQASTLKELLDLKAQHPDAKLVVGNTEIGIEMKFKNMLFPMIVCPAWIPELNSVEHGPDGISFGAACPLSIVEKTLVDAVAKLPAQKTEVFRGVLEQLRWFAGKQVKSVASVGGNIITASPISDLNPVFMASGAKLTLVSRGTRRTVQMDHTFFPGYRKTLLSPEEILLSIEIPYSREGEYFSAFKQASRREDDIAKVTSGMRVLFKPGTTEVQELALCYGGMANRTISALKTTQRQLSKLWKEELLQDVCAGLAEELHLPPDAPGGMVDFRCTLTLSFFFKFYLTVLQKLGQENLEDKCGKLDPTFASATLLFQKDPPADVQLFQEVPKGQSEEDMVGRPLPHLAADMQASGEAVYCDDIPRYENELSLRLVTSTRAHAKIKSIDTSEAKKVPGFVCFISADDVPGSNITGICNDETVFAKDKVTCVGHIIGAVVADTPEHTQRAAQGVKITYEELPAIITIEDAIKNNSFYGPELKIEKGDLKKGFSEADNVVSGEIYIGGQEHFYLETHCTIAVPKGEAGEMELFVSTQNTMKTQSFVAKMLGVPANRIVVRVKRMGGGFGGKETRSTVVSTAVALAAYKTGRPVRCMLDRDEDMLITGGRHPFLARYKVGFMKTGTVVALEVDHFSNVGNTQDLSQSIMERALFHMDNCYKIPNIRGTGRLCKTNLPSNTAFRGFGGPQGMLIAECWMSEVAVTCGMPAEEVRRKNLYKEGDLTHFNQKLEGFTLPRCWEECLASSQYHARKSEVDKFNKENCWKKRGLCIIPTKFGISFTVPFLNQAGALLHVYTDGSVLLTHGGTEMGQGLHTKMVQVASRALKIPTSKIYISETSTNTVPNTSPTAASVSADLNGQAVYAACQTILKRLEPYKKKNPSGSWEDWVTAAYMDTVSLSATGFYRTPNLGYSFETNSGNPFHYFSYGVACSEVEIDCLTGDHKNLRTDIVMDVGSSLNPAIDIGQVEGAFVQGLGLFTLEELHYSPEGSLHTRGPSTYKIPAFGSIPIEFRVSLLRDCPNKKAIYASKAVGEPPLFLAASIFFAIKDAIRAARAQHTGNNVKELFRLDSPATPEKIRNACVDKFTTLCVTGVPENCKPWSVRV

Compound	inhibition at 50 µg/mL [1] [%]	IC50 [2] [µM]
O[C@@H]1[C@@H](O)[C@@H](OC/C=C/c2ccccc2)O[C@H](CO[C@@H]2OC[C@H](O)[C@H](O)[C@H]2O)[C@H]1O [ROSAVIN]	18.7	> 117
O=C/C=C/c1ccccc1	96.7	59
OC/C=C/c1ccccc1 [CINNAMIC ALCOHOL]	47.6	> 373
OC/C=C/c1ccccc1O[C@@H]1O[C@H](CO[C@@H]2OC[C@](O)(CO)[C@H]2O)[C@@H](O)[C@H](O)[C@H]1O [CINNACASOLIDE B]	35.4	> 113
O=C(O)CCc1ccccc1O[C@@H]1O[C@H](CO)[C@@H](O)[C@H](O)[C@H]1O [DIHYDROMELILOTOSIDE]	45.4	> 152
COc1cc(O[C@@H]2O[C@H](CO)[C@@H](O)[C@H](O)[C@H]2O)ccc1Oc1ccc(O[C@@H]2O[C@H](CO)[C@@H](O)[C@H](O)[C@H]2O)c(OC)c1 [CINNACASOLIDE C]	28.2	> 85.2
COC(=O)CCc1ccccc1O[C@@H]1O[C@H](CO)[C@@H](O)[C@H](O)[C@H]1O [METHYL DIHYDROMELILOTOSIDE]	22.4	> 146
COC(=O)c1cccc(O[C@@H]2O[C@H](CO[C@@H]3OC[C@](O)(CO)[C@H]3O)[C@@H](O)[C@H](O)[C@H]2O)c1 [CINNACASOLIDE A]	22.2	> 112
COc1cc(/C=C/C=O)ccc1O [CONIFERYL ALDEHYDE]	72.5	204

Further molecules by falling IC50 [2], results first:

inhibition at 50 µg/mL [1] [%]	IC50 [2] [µM]	Compound
73.2	196	O=C(O)/C=C/c1ccccc1O [O-COUMARIC ACID]
93.4	178	O=C(O)/C=C/c1ccccc1 [CINNAMIC ACID]
94.2	98.5	O=C/C=C/c1ccccc1O [2-HYDROXYCINNAMALDEHYDE]
95.8	85.1	COc1ccccc1/C=C/C=O
